# Legend:
# [1] = target: T1, SARS-CoV-2 M^pro (Severe acute respiratory syndrome coronavirus 2, UniProt P0DTD1); assay type: biochemical
# [2] = target: T1, SARS-CoV-2 M^pro; assay: Mass spectrometry; assay type: binding; settings: 2 μM protease, 15 μM compound, on ice 3 h
# How it was run: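 Mpro–test compound mixture kept on ice for 3 h, then run on a quadrupole-TOF LC-MS/MS system. Raw mass signal deconvoluted to total intact protein mass to detect adduct formation. Protein was recombinant, E. coli-expressed.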
# [3] = target: T1, SARS-CoV-2 M^pro; assay: Enzymatic reversibility assay; assay type: biochemical; settings: 10 μM Mpro, 100 μM compound, 180 min
# How it was run: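 Recombinant Mpro (10 μM), E. coli-expressed, held with 100 μM test compound for 180 min, then split into four portions given different numbers of ultrafiltration rounds. Retained protease diluted to 0.5 μM final; activity measured; triplicates averaged.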
# [4] = system: Vero cells; settings: MTT
# [5] = system: MDCK cells; settings: MTT
# [6] = system: SARS-CoV-2; settings: lungs and nose of SARS-CoV-2 infected mice; cited from earlier work
structure (smiles),measurement,setting,value
"NC(=S)N/N=C/c1ccc(-c2ccc(C(=O)O)c(O)c2)o1 [F8–B6, (E)-4-(5-((2-carbamothioylhydrazono)methyl)furan-2-yl)-2-hydroxybenzoic acid]","Mechanism of inhibition (overall, kinetic and mass spectrometry studies)",[1],reversible covalent inhibitor
same,Type of inhibition from Lineweaver-Burk plot,"[1]; enzymatic kinetic assay, 3 h preincubation, varied substrate",non-competitive inhibitor
same,Effect of prolonged incubation on inhibition,"[1]; incubation 5, 30, 180 min (Fig. S3A-C)",time-dependent increase of inhibition activity
same,Covalent binding by LC-MS/MS,[2],covalently bonded
same,Reversibility of inhibition after ultrafiltration,[3],reversible inhibitor
"NC(=S)N/N=C/c1ccc(Cc2ccccc2)o1 [F8–B22, (E)-2-((5-benzylfuran-2-yl)methylene)hydrazine-1-carbothioamide]",Potency relative to initial compound F8,[1]; ratio of IC50 values,13 fold
same,Cytotoxicity in Vero cells,[4],low cytotoxicity
same,Cytotoxicity in MDCK cells,[5],low cytotoxicity
Cc1ccc(NC(=O)c2ccc(CN3CCN(C)CC3)cc2)cc1Nc1nc(-c2cccnc2)cs1 [Masitinib],Effect on coronavirus replication in infected mice,[6],block the replication of coronavirus in the lungs and nose
